XBP1 UPR activ = activators of adaptive XBP1 UPR arm, primary screen, cell-based, CHO-XBP1 luciferase reporter, luminescence, uHTS. IRE1-XBP1 UPR activation; percent of tunicamycin response, DMSO as zero. activation, % at 20 µM. 330,000 compounds, 0.33% hits;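 active = versus positive control, 20 µM dose yields 30% or more activation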;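 also: 100% = tunicamycin at 10 µg/mL and 0% = DMSO only wells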
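Material: CHO-XBP1 cells stably carrying IRE1-XBP1-driven luciferase reporter | Medium: F12 with 10% serum | Compound dosing: 20 µM single concentration, DMSO 1% | Incubation: Overnight seeding at 37 °C, 6 h compound treatment at 37 °C | Detection: Steady-Glo luminescence read | Read-out basis: % activation of reporter signal versus tunicamycin and DMSO controls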
UPR CHOP act = activators of apoptotic CHOP UPR arm, primary screen, cell-based, CHO-CHOP luciferase reporter, luminescence, uHTS | activation, % at 10 µM | UPR activation; percent of tunicamycin response over DMSO baseline | AID 449763, 2010 | 330,000 compounds, 0.34% hits;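 active = at 10 µM dose, activation of 40% or more, normalized to positive control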;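 also: 100% = tunicamycin at 10 µg/mL and 0% = DMSO alone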
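assay system = CHO CHOP reporter cells | amount = 500 CHO-CHOP cells per well | buffer or medium = F12 with 10% FBS | incubation = 16-18 h cell attachment, then 6 h compound exposure, 37 °C | detection = luminescence read with Steady-Glo | read-out = percent activation relative to tunicamycin control | controls = tunicamycin high control, DMSO low control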
Dynein transport = inhibitors of GR-EGFP nuclear translocation, primary screen, dynein cargo transport inhibitor project, imaging, high-content, 3617.4 mouse cells. test concentration mostly 20 µM; stimulated with dexamethasone, 1 µM; active compounds read low. z-score, hits read low. 220,000 compounds, 0.47% hits;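 active = plate z-score of nuclear minus cytoplasmic receptor signal below a set negative limit, without overly bright fluorescence or cell loss, cut at about -3.5 in these data, passing the limit was not always enough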;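 also: z-score of nuclear minus cytoplasmic ring GR-EGFP intensity difference per well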
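Schedule: 48 h induction, then 1 h compound, then 30 min agonist, 37 °C. Buffer or medium: tetracycline-free induction medium containing charcoal-stripped FBS. Reagent: 1.0 µM final dexamethasone stimulus. Evaluation: nuclear versus cytoplasmic GR-EGFP signal, averaged per well. Signal: high-content fluorescence imaging after fixation.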
p-CIP stab down = p/CIP-EGFP fusion destabilizers, primary screen, fluorescence, F442A cells; 16 h; decrease of EGFP signal, % at 10 µM; 290,000 compounds, 0.01% hits; AID 1984, 2009;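 active = EGFP signal decrease of at least 30% at 10 µM or well 3 SD below plate mean, unless failing retest; inactive = the rest, including hits failing retest or dose response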
CHOP inhibitor = inhibitors of CHOP promoter induction, primary screen, cell-based, unfolded protein response, luciferase reporter. AID 2732, 2010. inhibition, % at 10 µM. 220,000 compounds, 3.8% hits. CHO-K1 CHOP-promoter luciferase, tunicamycin-induced, 15-18 h;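 active = compounds that reduced the stress-induced luciferase reporter signal by more than about 70% of percent inhibition, limit read from the data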;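 also: 0% = tunicamycin plus vehicle and 100% = wells without tunicamycin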
B2AR ag = beta2AR agonists driving receptor internalization, primary screen, cell-based, FAP fluorogen, flow cytometry; Beta-2 adrenergic receptor (Homo sapiens), P07550; AID 504454, 2011; response, % (test concentration not listed); Am2.2-beta2AR cells; 340,000 compounds, 0.43% hits;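 active = response above a set limit, near 3 SD of response in nonfluorescent compounds, cut at about 42% in these data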
Target sequence (P07550 whole entry, looked up): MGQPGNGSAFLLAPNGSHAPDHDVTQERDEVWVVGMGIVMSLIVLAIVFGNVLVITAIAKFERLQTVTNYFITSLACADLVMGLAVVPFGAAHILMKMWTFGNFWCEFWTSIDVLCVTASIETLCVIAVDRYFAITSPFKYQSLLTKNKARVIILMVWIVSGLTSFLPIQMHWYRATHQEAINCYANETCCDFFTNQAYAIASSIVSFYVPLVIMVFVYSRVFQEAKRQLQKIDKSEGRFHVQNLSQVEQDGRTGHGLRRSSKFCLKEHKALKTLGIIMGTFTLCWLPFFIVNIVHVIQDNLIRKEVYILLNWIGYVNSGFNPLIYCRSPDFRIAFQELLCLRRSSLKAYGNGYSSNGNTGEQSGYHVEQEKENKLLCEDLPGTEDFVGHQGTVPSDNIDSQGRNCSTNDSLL
Active calls of the source: *; / = no result shown. Many of the other results were omitted from the sample, so hits are more common in it than they were.

SMILES | XBP1 UPR activ | UPR CHOP act | Dynein transport | p-CIP stab down | CHOP inhibitor | B2AR ag
CCc1nnc(NC(=O)CSc2nc(C)nc3c2c(=O)n(C)c(=O)n3C)s1 | 3 | 2 | / | 1 | / | -4
COc1cccc(NC(=O)c2nc3nc(C)cc(C(F)F)n3n2)c1 | -1 | 0 | -0.8 | -4 | 19 | -16
COc1cccc(C2Nc3cc(Cl)c(S(N)(=O)=O)cc3S(=O)(=O)N2)c1 (stereo unspecified) | 0 | 1 | 1.4 | 2 | 42 | 2
C/C(=N\N1CCN(Cc2ccccc2Cl)CC1)c1ccc([N+](=O)[O-])cc1 | -4 | 2 | 0.047 | -4 | 32 | -3
Cn1c(=O)n(Cc2ccccc2)c(=O)c2c1nc1n2CCCN1Cc1ccccc1 | -3 | 0 | 0.053 | -2 | 46 | -1
COc1cccc(C(=O)Nc2cccc(-c3ccc4nncn4n3)c2)c1OC | 3 | -1 | -0.61 | -6 | 15 | 7
CN(CC(=O)Nc1ccc(F)c(F)c1F)c1cnccn1 | -2 | 0 | -1.3 | / | 74* | /
Fc1cccc2sc(Nc3nc4ccccc4s3)nc12 | 3 | 5 | -0.44 | 4 | 85* | 9
O=C(CN1C(=O)NC2(CCCCC2)C1=O)Nc1ccc(Cl)cc1 | 0 | 1 | / | / | / | -3
CCn1c(COc2cc(C)ccc2C(C)C)nnc1SCC(=O)Nc1nccs1 | 3 | -3 | -0.83 | -19 | 23 | 2
Cc1nc(-c2cccnc2)sc1C(=O)Nc1ccc(Cl)cc1 | -3 | 0 | -0.12 | -3 | 81* | -6
CC(C)(C)CC(C)(C)c1ccc(O)c(CN2CCN(CCC#N)CC2)c1 | -2 | 0 | 0.32 | -3 | 73* | 4
Cc1ccc2nc(-c3ccc(NS(C)(=O)=O)cc3)cc(-c3ccccc3)c2c1 | 3 | 1 | -0.52 | 3 | 78* | 4
Cc1ccc(O)c(C2=Nc3ccccc3N=C(c3ccc([N+](=O)[O-])cc3)C2)c1 | -3 | -2 | 0.42 | 4 | -17 | -3
CCOc1cc(S(=O)(=O)n2cc(-c3ccc(F)cc3)c(N)n2)cc(OCC)c1OCC | -3 | -5 | 0.55 | -5 | 74* | 2
CC(Sc1nc2ncc(Cl)cc2[nH]1)C(=O)NC1(C#N)CCCCC1 (stereo unspecified) | -3 | -1 | / | / | / | 3
COc1ccc(-c2oc(NC(=O)CSc3ncn[nH]3)c(C#N)c2-c2ccc(OC)cc2)cc1 | -3 | -1 | -1.4 | -10 | 60 | 2
Cc1nc(-c2cccnc2)sc1C(=O)N/N=C/c1ccccc1Cl | 0 | 0 | 0.56 | -2 | -36 | 42*
CC(NC(=O)c1cc2c(s1)CS(=O)(=O)C2)c1ccccc1 (stereo unspecified) | 0 | -1 | / | -4 | / | 0
O=C1NC[C@H](CC2CCCCC2)N(CCc2cccc(F)c2)C1=O | 9 | 0 | / | / | / | -7
Cc1ccc(-c2[nH]ncc2/C=C(\C#N)C(=O)NC2CCCCC2)cc1 | 0 | 0 | 0.55 | 6 | 72* | 0
C#CCOCCOCCOCCNc1nc(N2CCN(C(=O)CCCCCCCCCCNC(=O)[C@H](CCCCN)n3cc(C[C@@H](C)CC)nn3)CC2)nc(N2CCN(C(=O)CCCCCCCCCCNC(=O)[C@H](CCCCN)n3cc(C[C@@H](C)CC)nn3)CC2)n1 | / | / | / | / | / | 42*
Cc1ccc2[nH]c(=O)c(CN(Cc3ccc4c(c3)OCO4)Cc3nnnn3C3CCCC3)cc2c1 | -6 | 0 | -0.55 | -10 | 72* | 2
COCC(C)n1c(-c2ccc3c(c2)NC(=O)CO3)csc1=Nc1ccc(OC(F)F)cc1 (stereo unspecified) | -1 | 1 | -0.23 | -8 | 89* | -65
Cc1ccc(C(=O)OCC(=O)Nc2sccc2C(N)=O)cc1NC(=O)c1ccco1 | 3 | 1 | 0.21 | -4 | 72* | 7
SMILES | XBP1 UPR activ | UPR CHOP act | Dynein transport | p-CIP stab down | CHOP inhibitor | B2AR ag
Cc1cccc(NC(=O)CN2NS(=O)(=O)c3ccccc3C2=O)c1 | 3 | 0 | -0.2 | -16 | 32 | 3
COc1cc(/C=C2\C(=O)ON=C2c2ccccc2)cc(Cl)c1O | -3 | 20 | -0.86 | -74 | 34 | -92
O=C(NCCCN1CCOCC1)c1cc2ccccc2cc1O | -1 | 1 | / | / | / | -10
Fc1cccc(Nc2nc3ccccc3n3nnnc23)c1 | 15 | 8 | -0.41 | -6 | 87* | -4
CCCn1nnc(NC(=S)NC(=O)/C=C/c2ccco2)n1 | 0 | 1 | -0.13 | -11 | 17 | -7
COc1ccc(-c2nnc(SCC(=O)O)n2Cc2ccccc2)cc1 | -2 | -1 | / | 9 | / | 1
C=CCn1c(COc2ccc(Cl)cc2)nnc1SCC(=O)N/N=C/c1cccc(O)c1 | 2 | 1 | -0.58 | 0 | 21 | 3
O=C(CCNS(=O)(=O)c1cccc2nsnc12)NC1CCN(Cc2ccccc2)CC1 | -1 | -1 | 0.63 | -1 | 42 | 2
Oc1ccc(Br)cc1/C=N/n1cnc2ccccc21 | 6 | 5 | 0.29 | -4 | 74* | 10
CCOc1ccc(-n2c(N)c(-c3nc4ccccc4[nH]3)sc2=S)cc1 | -1 | 0 | -0.021 | -4 | 81* | 8
Cc1cccc(C(=O)NCC(=O)OCC(=O)c2cc(C)n(CC3CCCO3)c2C)c1 (stereo unspecified) | -5 | -2 | -0.44 | 16 | 12 | 4
CCOc1ccc(/C=C2\SC(=S)N(Nc3ccccc3)C2=O)cc1OC | 2 | 1 | 0.11 | -7 | 82* | 22
CC(C)(C)C(=O)/C=c1\[nH]c(=O)/c(=C\c2ccc(F)cc2)s1 | -2 | 3 | -0.049 | 1 | 81* | 3
O=C(CSc1nc(-c2ccc(F)cc2)cc(C(F)(F)F)n1)Nc1ccc2c(c1)OCO2 | 0 | 1 | 0.095 | -3 | 73* | -10
O=C(Nc1nc2ccccc2s1)c1ccc(N2CCCCC2)c([N+](=O)[O-])c1 | 3 | 3 | -0.61 | -1 | 79* | 3
O=[N+]([O-])c1cc(CN2CCCC2)c2cccnc2c1O | / | / | -0.43 | 8 | 18 | 1
O=C(O)c1ccc(CS(=O)(=O)c2ccc(Br)cc2)cc1 | -5 | 0 | / | 4 | / | 1
CCOC(=O)C1=C(COC(=O)c2cc(OC)c(OC)cc2[N+](=O)[O-])NC(=O)NC1C (stereo unspecified) | 1 | 1 | / | / | / | 10
C/C(=N/O)c1cc(C(C)(C)C)c(O)c(C(C)(C)C)c1 | -1 | -1 | 0.48 | -2 | 86* | 8

Screens from PubChem BioAssay.
